Key:
[1] = target: T1, Alpha-1 adrenergic receptor (Mus musculus, UniProt P97714+P97717+P97718); assay: Displacement of [3H]prazosin from alpha1 adrenoceptor in C57BL/6 mouse hippocampal homogenates after 40 mins by liquid scintillation counting method
T1 sequence (P97714 whole entry): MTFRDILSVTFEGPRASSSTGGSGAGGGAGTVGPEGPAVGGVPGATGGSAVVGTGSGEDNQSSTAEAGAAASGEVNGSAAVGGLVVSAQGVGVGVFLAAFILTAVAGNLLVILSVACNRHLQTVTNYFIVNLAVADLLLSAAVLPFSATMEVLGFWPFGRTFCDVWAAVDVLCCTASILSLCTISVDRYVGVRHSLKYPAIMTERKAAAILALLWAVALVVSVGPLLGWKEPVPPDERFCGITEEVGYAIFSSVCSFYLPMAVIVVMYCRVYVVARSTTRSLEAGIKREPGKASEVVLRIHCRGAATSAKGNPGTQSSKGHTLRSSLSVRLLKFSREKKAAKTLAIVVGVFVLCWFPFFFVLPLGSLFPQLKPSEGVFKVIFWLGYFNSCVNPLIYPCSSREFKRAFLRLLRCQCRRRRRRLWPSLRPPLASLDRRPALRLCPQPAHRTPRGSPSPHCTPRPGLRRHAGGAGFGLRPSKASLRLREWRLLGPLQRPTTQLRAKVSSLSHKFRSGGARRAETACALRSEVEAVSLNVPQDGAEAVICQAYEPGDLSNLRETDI
T1 sequence (P97717 whole entry): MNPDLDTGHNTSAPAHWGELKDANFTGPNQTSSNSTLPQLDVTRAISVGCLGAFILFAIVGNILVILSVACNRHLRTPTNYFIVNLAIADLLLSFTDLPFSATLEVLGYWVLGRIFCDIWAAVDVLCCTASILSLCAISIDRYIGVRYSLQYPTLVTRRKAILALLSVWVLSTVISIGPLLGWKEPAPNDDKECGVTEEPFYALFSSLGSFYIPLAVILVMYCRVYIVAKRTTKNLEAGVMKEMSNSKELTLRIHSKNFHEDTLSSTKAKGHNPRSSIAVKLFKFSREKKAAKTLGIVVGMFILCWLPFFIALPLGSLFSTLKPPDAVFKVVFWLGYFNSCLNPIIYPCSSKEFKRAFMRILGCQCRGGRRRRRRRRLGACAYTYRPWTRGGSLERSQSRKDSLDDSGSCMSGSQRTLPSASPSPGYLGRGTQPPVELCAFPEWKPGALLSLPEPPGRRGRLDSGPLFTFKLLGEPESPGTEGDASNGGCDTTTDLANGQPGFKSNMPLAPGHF
T1 sequence (P97718 whole entry): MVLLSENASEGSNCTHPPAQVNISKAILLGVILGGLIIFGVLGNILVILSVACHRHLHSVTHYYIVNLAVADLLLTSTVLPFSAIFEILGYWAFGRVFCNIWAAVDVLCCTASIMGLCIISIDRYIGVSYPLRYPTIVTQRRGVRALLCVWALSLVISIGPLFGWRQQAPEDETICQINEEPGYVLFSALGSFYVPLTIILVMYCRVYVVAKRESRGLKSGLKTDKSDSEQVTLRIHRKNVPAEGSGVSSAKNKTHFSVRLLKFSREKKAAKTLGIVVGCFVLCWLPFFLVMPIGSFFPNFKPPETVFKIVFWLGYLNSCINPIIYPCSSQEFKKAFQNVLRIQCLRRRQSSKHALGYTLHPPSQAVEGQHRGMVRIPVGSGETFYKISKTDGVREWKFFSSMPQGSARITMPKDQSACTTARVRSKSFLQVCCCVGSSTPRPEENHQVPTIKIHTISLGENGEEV
Outline: (§1)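 Mouse hippocampal homogenate incubated with 1.5 nM [³H]prazosin and competing ligand across a concentration series. Bound radioligand was expressed as displacement relative to control. IC₅₀ was obtained from non-linear regression fitting of concentration-effect curves, and curve fits were compared with tamsulosin.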

Mus musculus [2] = assay: Anti-depressant-like activity in mouse assessed as time spent immobile at 0.1 mg/kg, ip administered 60 mins prior to testing measured for 6 mins by tail suspension test (reference value: 186.9 +/- 13.2 secs); type: functional
Mus musculus [3] = assay: Anti-depressant-like activity in mouse assessed as time spent immobile at 1 mg/kg, ip administered 60 mins prior to testing measured for 6 mins by tail suspension test (reference value: 186.9 +/- 13.2 secs); type: functional
Mus musculus [4] = assay: Anti-depressant-like activity in mouse assessed as time spent immobile at 3.2 mg/kg, ip administered 60 mins prior to testing measured for 6 mins by tail suspension test (reference value: 186.9 +/- 13.2 secs); type: functional
Mus musculus [5] = assay: Toxicity in mouse assessed as suppression of locomotion at 1 mg/kg, ip measured for 5 mins; type: organism-based; details: in vivo
Mus musculus [6] = assay: Toxicity in mouse assessed as suppression of locomotion at 10 mg/kg, ip measured for 5 mins; type: organism-based; details: in vivo
Mus musculus [7] = assay: Toxicity in mouse assessed as suppression of locomotion at 0.1 mg/kg, ip measured for 5 mins; type: organism-based; details: in vivo
alpha1 adrenoceptor [8] = target: T2, alpha1 adrenoceptor (Mus musculus, UniProt P97714+P97717+P97718); assay: Displacement of [3H]prazosin from alpha1 adrenoceptor in C57BL/6 mouse hippocampal homogenates assessed as remaining receptor bound [3H]prazosin levels at 0.0001 uM after 40 mins by liquid scintillation counting method relative to control; details: probe [3H]prazosin, read-out: Activity; outline: as §1
T2 sequence (P97714 whole entry): T1 sequence (P97714 whole entry)
T2 sequence (P97717 whole entry): T1 sequence (P97717 whole entry)
T2 sequence (P97718 whole entry): T1 sequence (P97718 whole entry)

alpha1 adrenoceptor [9] = target: T2, alpha1 adrenoceptor; assay: Displacement of [3H]prazosin from alpha1 adrenoceptor in C57BL/6 mouse hippocampal homogenates assessed as remaining receptor bound [3H]prazosin levels at 0.001 uM after 40 mins by liquid scintillation counting method relative to control; details: probe [3H]prazosin, read-out: Activity; outline: as §1
alpha1 adrenoceptor [10] = target: T2, alpha1 adrenoceptor; assay: Displacement of [3H]prazosin from alpha1 adrenoceptor in C57BL/6 mouse hippocampal homogenates assessed as remaining receptor bound [3H]prazosin levels at 0.003 uM after 40 mins by liquid scintillation counting method relative to control; details: probe [3H]prazosin, read-out: Activity; outline: as §1
alpha1 adrenoceptor [11] = target: T2, alpha1 adrenoceptor; assay: Displacement of [3H]prazosin from alpha1 adrenoceptor in C57BL/6 mouse hippocampal homogenates assessed as remaining receptor bound [3H]prazosin levels at 0.01 uM after 40 mins by liquid scintillation counting method relative to control; details: probe [3H]prazosin, read-out: Activity; outline: as §1
alpha1 adrenoceptor [12] = target: T2, alpha1 adrenoceptor; assay: Displacement of [3H]prazosin from alpha1 adrenoceptor in C57BL/6 mouse hippocampal homogenates assessed as remaining receptor bound [3H]prazosin levels at 0.03 uM after 40 mins by liquid scintillation counting method relative to control; details: probe [3H]prazosin, read-out: Activity; outline: as §1
alpha1 adrenoceptor [13] = target: T2, alpha1 adrenoceptor; assay: Displacement of [3H]prazosin from alpha1 adrenoceptor in C57BL/6 mouse hippocampal homogenates assessed as remaining receptor bound [3H]prazosin levels at 0.1 uM after 40 mins by liquid scintillation counting method relative to control; details: probe [3H]prazosin, read-out: Activity; outline: as §1
alpha1 adrenoceptor [14] = target: T2, alpha1 adrenoceptor; assay: Displacement of [3H]prazosin from alpha1 adrenoceptor in C57BL/6 mouse hippocampal homogenates assessed as remaining receptor bound [3H]prazosin levels at 0.3 uM after 40 mins by liquid scintillation counting method relative to control; details: probe [3H]prazosin, read-out: Activity; outline: as §1
alpha1 adrenoceptor [15] = target: T2, alpha1 adrenoceptor; assay: Displacement of [3H]prazosin from alpha1 adrenoceptor in C57BL/6 mouse hippocampal homogenates assessed as remaining receptor bound [3H]prazosin levels at 1 uM after 40 mins by liquid scintillation counting method relative to control; details: probe [3H]prazosin, read-out: Activity; outline: as §1
alpha1 adrenoceptor [16] = target: T2, alpha1 adrenoceptor; assay: Displacement of [3H]prazosin from alpha1 adrenoceptor in C57BL/6 mouse hippocampal homogenates assessed as remaining receptor bound [3H]prazosin levels at 3 uM after 40 mins by liquid scintillation counting method relative to control; details: probe [3H]prazosin, read-out: Activity; outline: as §1
alpha1 adrenoceptor [17] = target: T2, alpha1 adrenoceptor; assay: Displacement of [3H]prazosin from alpha1 adrenoceptor in C57BL/6 mouse hippocampal homogenates assessed as remaining receptor bound [3H]prazosin levels at 10 uM after 40 mins by liquid scintillation counting method relative to control; details: probe [3H]prazosin, read-out: Activity; outline: as §1
alpha1 adrenoceptor [18] = target: T2, alpha1 adrenoceptor; assay: Displacement of [3H]prazosin from alpha1 adrenoceptor in C57BL/6 mouse hippocampal homogenates assessed as remaining receptor bound [3H]prazosin levels at 30 uM after 40 mins by liquid scintillation counting method relative to control; details: probe [3H]prazosin, read-out: Activity; outline: as §1
alpha1 adrenoceptor [19] = target: T2, alpha1 adrenoceptor; assay: Displacement of [3H]prazosin from alpha1 adrenoceptor in C57BL/6 mouse hippocampal homogenates assessed as remaining receptor bound [3H]prazosin levels at 100 uM after 40 mins by liquid scintillation counting method relative to control; details: probe [3H]prazosin, read-out: Activity; outline: as §1

IC50 [1] [nM]	activity at 40 min, 0.0001 µM (alpha1 adrenoceptor [8]) [%]	activity at 40 min, 0.001 µM (alpha1 adrenoceptor [9]) [%]	activity at 40 min, 0.003 µM (alpha1 adrenoceptor [10]) [%]	activity at 40 min, 0.01 µM (alpha1 adrenoceptor [11]) [%]	activity at 40 min, 0.03 µM (alpha1 adrenoceptor [12]) [%]	activity at 40 min, 0.1 µM (alpha1 adrenoceptor [13]) [%]	activity at 40 min, 0.3 µM (alpha1 adrenoceptor [14]) [%]	activity at 40 min, 1 µM (alpha1 adrenoceptor [15]) [%]	activity at 40 min, 3 µM (alpha1 adrenoceptor [16]) [%]	activity at 40 min, 10 µM (alpha1 adrenoceptor [17]) [%]	activity at 40 min, 30 µM (alpha1 adrenoceptor [18]) [%]	activity at 40 min, 100 µM (alpha1 adrenoceptor [19]) [%]	SMILES	Time (Mus musculus [2]) [s]	Time (Mus musculus [3]) [s]	Time (Mus musculus [4]) [s]	Activity (Mus musculus [5])	Activity (Mus musculus [6])	Activity (Mus musculus [7])
348													CCN1/C(=C/c2ccc3cc(F)ccc3[n+]2CC)C=Cc2ccccc21.[I-]	185.5	198.1	113.5	Non-Toxic	Toxic	Non-Toxic
711	100	111	130	98.3	119	96	94	39.3	52	-2.8	-3	12.3	CCN1/C(=C/c2ccc3cc(I)ccc3[n+]2CC)C=Cc2ccccc21.[I-]	183	184.5	167.6	Non-Toxic	Non-Toxic	Non-Toxic
60	100	92.8	84	81.2		44.6	8	16.6		12.6	-5	13.3	CCN1/C(=C/c2ccc3ccccc3[n+]2CC)C=Cc2ccccc21.[I-]		185.8	149.3	Toxic		Non-Toxic
		100		26.3		2.7		8.3		3		0	Cc1ccnc2ccccc12						
1.8													CCOc1ccccc1OCCN[C@H](C)Cc1ccc(OC)c(S(N)(=O)=O)c1 [TAMSULOSIN]						
